Measured values of several laboratories.
Each line is one published result; the experiments were not run side by side.
FLT3: Receptor-type tyrosine-protein kinase FLT3 (FLT3, Homo sapiens, UniProt P36888)
FAAH: Fatty-acid amide hydrolase 1 (FAAH, Homo sapiens, UniProt O00519)
Aldo-keto reductase family 1 member B1: Aldo-keto reductase family 1 member B1 (Bos taurus, UniProt P16116)

COC(=O)[C@H](C)Nc1ccnc(Nc2cccc(-c3cccnc3)c2)n1 — IC50 (FLT3; enzyme activity, inhibitor): > 22 µM
CN(CCCCNC(=O)c1cc2ccccc2[nH]1)[C@@H]1Cc2cccc3[nH]c(=O)n(c23)C1 — IC50 (5-hydroxytryptamine receptor 2C (HTR2C, Homo sapiens, UniProt P28335); ligand displacement, radioligand): 3.08 µM
CC1=C(/C=C/C(C)=C/C=C/C(C)=C/CO)C(C)(C)CCC1 — IC50 (Prothrombin (F2, Bos taurus, UniProt P00735); enzyme activity, inhibitor, fluorescence): 531 µM
O=C(Oc1nsnc1N1CCCCC1)N1CCc2ccccc2C1 — IC50 (FAAH; enzyme activity, inhibitor; cell membranes): 0.562 µM
c1cc(Nc2nccc(NC3CCCCC3)n2)cc(-c2cnccn2)c1 — IC50 (FLT3; enzyme activity, inhibitor): 0.02 µM
O=C1NCCc2sc(-c3ccncc3)cc21 — IC50 (Casein kinase I isoform delta (CSNK1D, Homo sapiens, UniProt P48730); enzyme activity, inhibitor): 1.4 µM
CC(C)Nc1ccnc(Nc2cccc(-c3nccs3)c2)n1 — IC50 (FLT3; enzyme activity, inhibitor): 0.475 µM
CNC(=O)c1cc2c(Oc3ccc(NC(=O)C4(C(=O)Nc5ccc(F)cc5)CC4)cc3)ccnc2cc1OC — IC50 (Tyrosine-protein kinase receptor TYRO3 (TYRO3, Homo sapiens, UniProt Q06418); enzyme activity, inhibitor, radiometric): 0.013 µM
CC(=N/N=c1\scc(-c2ccc(Cl)cc2)n1-c1c(C)cccc1C)C12CC3CC(CC(C3)C1)C2 — IC50 (Aldo-keto reductase family 1 member B1; enzyme activity, inhibitor, absorbance): 3.51 µM
CC(C)(C)n1nc(-c2ccc3nc(OC4CC4)ccc3c2)c(C(N)=O)c1N — IC50 (Rho-associated protein kinase 1 (ROCK1, Homo sapiens, UniProt Q13464); cell-free assay): > 10 µM
CC(Cc1ccc(C(C)(C)C)cc1)C(NN)c1nnnn1Cc1ccc2c(c1)OCO2 (stereo not shown) — IC50 (Endothiapepsin (EAPA, Cryphonectria parasitica, UniProt P11838); enzyme activity, inhibitor, fluorescence): 18 µM
c1cncc(C2CCCC(Nc3nccc(NC4CCCCC4)n3)C2)c1 (stereo not shown) — IC50 (FLT3; enzyme activity, inhibitor): > 23 µM
Cc1ccc2nc(-c3ccc([N+](=O)[O-])cc3)n(Cc3ccccc3)c2c1 — IC50 (Dihydrofolate reductase (DHFR, Homo sapiens, UniProt P00374); enzyme activity, inhibitor): 6.78 µM
Fc1ccc(C2CCN(c3nc(-c4ccccn4)nc4ccccc34)C2)cc1 (stereo not shown) — IC50 (Sterol 14-alpha demethylase (CYP51, Trypanosoma cruzi, UniProt Q7Z1V1); enzyme activity, inhibitor, fluorescence): > 100 µM
C[C@H]1OC(=O)/C=C/C(=O)[C@@H](OC(=O)CCC(=O)O)CCCCCCCC[C@H]1O — IC50 (Stromelysin-1 (MMP3, Homo sapiens, UniProt P08254); enzyme activity, inhibitor): 10 µM
CC(C)Nc1ccnc(Nc2ccccc2-c2ccccc2)n1 — IC50 (FLT3; enzyme activity, inhibitor): > 24 µM
O=[N+]([O-])c1ccc(-c2cs/c(=N/N=C\c3c[nH]c4ccccc34)n2Cc2ccccc2)cc1 — IC50 (Aldo-keto reductase family 1 member B1; enzyme activity, inhibitor, absorbance): 1.52 µM
c1ccc(N2CCCC(Nc3nccc(NC4CCCCC4)n3)C2)cc1 (stereo not shown) — IC50 (FLT3; enzyme activity, inhibitor): 3.26 µM
CC(=N/N=c1\scc(-c2ccc(Cl)cc2)n1Cc1ccccc1)C12CC3CC(CC(C3)C1)C2 — IC50 (Aldo-keto reductase family 1 member B1; enzyme activity, inhibitor, absorbance): 2.18 µM
CC/C=C\C/C=C\C/C=C\C/C=C\C/C=C\CCCC(=O)O — IC50 (DNA topoisomerase 2-alpha (TOP2A, Homo sapiens, UniProt P11388); enzyme activity, inhibitor): 10 µM
CONc1ccnc(Nc2cccc(-c3cccnc3)c2)n1 — IC50 (FLT3; enzyme activity, inhibitor): > 34 µM
O=C(Oc1nsnc1N1CCC(Cc2ccccc2)CC1)N1CCCCC1 — IC50 (FAAH; enzyme activity, inhibitor; cell membranes): 0.324 µM
